Laboratory results taken from ChEMBL document CHEMBL4371012, “Development of Macrocyclic Peptides Containing Epoxyketone with Oral Availability as Proteasome Inhibitors” (J Med Chem, 2018).
Active and inactive are the calls of the source. The rule behind the calls is not given here.

Columns and labels:
[1] = molecular target: T1, Proteasome Macropain subunit MB1 (Homo sapiens, UniProt P28074); test: Inhibition of human 20S proteasome chymotrypsin-like activity using Suc-Leu-Leu-Val-Tyr-AMC as substrate pretreated for 15 mins followed by substrate addition by fluorescence assay
T1 sequence (P28074 whole entry): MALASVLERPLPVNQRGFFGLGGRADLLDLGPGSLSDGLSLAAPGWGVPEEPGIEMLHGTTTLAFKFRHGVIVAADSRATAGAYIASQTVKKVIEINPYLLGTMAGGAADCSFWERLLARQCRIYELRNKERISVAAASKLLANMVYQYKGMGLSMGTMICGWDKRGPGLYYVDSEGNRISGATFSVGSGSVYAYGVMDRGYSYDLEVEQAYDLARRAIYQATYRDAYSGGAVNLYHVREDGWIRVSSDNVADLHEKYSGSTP

[2] = system: RPMI-8226; test: Antiproliferative activity against human RPMI8226 cells after 72 hrs by MTS assay; assay type: functional, cell-based; conditions: RPMI-8226, 72 h
[3] = system: MM1.S; test: Antiproliferative activity against human MM1S cells after 72 hrs by MTS assay; assay type: functional, cell-based
[4] = system: MV4-11; test: Antiproliferative activity against human MV4-11 cells after 72 hrs by MTS assay; assay type: functional, cell-based; conditions: MV4-11, 72 h
[5] = Metabolic stability in mouse liver microsomes assessed as parent compound remaining at 100 uM after 30 mins by LC-MS/MS analysis; assay type: ADME, Microsome; conditions: read-out: Stability
Procedure, shortened: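 After the microsomal incubation, the clear supernatant was analysed by ESI LC-MS. The read-out was the relative peak area of each parent compound.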

[6] = system: Mus musculus; test: In vivo inhibition of 20S proteasome chymotrypsin-like activity in Balb/c mouse blood at 30 mg/kg, po measured at 2 to 24 hrs post dose using LLVY-AMC as substrate by fluorescence assay; assay type: functional, organism-based
Procedure, shortened: (§1)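 BALB/c mice dosed orally in 0.5% CMC-Na vehicle. Blood was sampled at 2 and 24 h after dosing for proteasome chymotrypsin-like activity.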

[7] = Clearance in ICR mouse at 5 mg/kg, iv by LC-MS/MS analysis; assay type: ADME, organism-based; conditions: in vivo
[8] = Volume of distribution at steady state in ICR mouse at 5 mg/kg, iv by LC-MS/MS analysis; assay type: ADME, organism-based; conditions: in vivo, read-out: Vdss
[9] = Half life in ICR mouse at 5 mg/kg, iv by LC-MS/MS analysis; assay type: ADME, organism-based; conditions: in vivo
[10] = AUC (0 to t) in ICR mouse at 5 mg/kg, iv after 1 hr by LC-MS/MS analysis; assay type: ADME, organism-based; design: time < 1 hr, dose 5 mg/kg, route intravenous; conditions: in vivo
[11] = Cmax in ICR mouse at 25 mg/kg, po via gavage by LC-MS/MS analysis; assay type: ADME, organism-based; design: dose 25 mg/kg, route oral; conditions: in vivo
[12] = Tmax in ICR mouse at 25 mg/kg, po via gavage by LC-MS/MS analysis; assay type: ADME, organism-based; conditions: in vivo
[13] = AUC (0 to t) in ICR mouse at 25 mg/kg, po via gavage after 1 hr by LC-MS/MS analysis; assay type: ADME, organism-based; design: time < 1 hr, dose 25 mg/kg, route oral; conditions: in vivo
[14] = Oral bioavailability in ICR mouse at 25 mg/kg via gavage by LC-MS/MS analysis; assay type: ADME, organism-based; conditions: in vivo
[15] = Metabolic stability in mouse liver microsomes assessed as parent compound remaining at 100 uM after 5 mins by LC-MS/MS analysis; assay type: ADME, Microsome; conditions: read-out: Stability
[16] = system: Mus musculus; test: In vivo inhibition of 20S proteasome chymotrypsin-like activity in Balb/c mouse blood at 100 mg/kg, po measured at 2 to 24 hrs post dose using LLVY-AMC as substrate by fluorescence assay; assay type: functional, organism-based; procedure, shortened: as §1
[17] = Apparent permeability from apical to basolateral side in human Caco2 cells measured at 90 mins time interval by LC-MS/MS analysis; conditions: Caco-2
[18] = Apparent permeability from basolateral to apical side in human Caco2 cells measured at 90 mins time interval by LC-MS/MS analysis; conditions: Caco-2
[19] = Efflux ratio of apparent permeability in human Caco2 cells measured at 90 mins time interval by LC-MS/MS analysis; conditions: Caco-2

Compound	IC50 [1]	IC50 [2]	IC50 [3]	IC50 [4]	other results
COC[C@H](NC(=O)c1cnc(C)s1)C(=O)N[C@@H](COC)C(=O)N[C@@H](Cc1ccccc1)C(=O)[C@@]1(C)CO1 [OPROZOMIB]	–	19 nM	9 nM	28 nM	remaining at 0.5 h, 100 µM [5]: 60%; inhibition [6]: Active; clearance [7]: 164 mL/min/kg; Vd [8]: 0.51 L/kg; half-life [9]: 2.4 min; AUC(0-t) at 1 h [10]: 506 ng·h/mL; Cmax [11]: 261 ng/mL; Tmax [12]: 13.2 min; AUC(0-t) at 1 h [13]: 142 ng·h/mL; bioavailability [14]: 5.61%
COC[C@@H]1NC(=O)c2sccc2OCCCCCCOC[C@@H](C(=O)N[C@@H](Cc2ccccc2)C(=O)[C@@]2(C)CO2)NC1=O	257 nM	128 nM	63 nM	131 nM	–
COC[C@@H]1NC(=O)c2sc(C)nc2OCCCCCCOC[C@@H](C(=O)N[C@@H](Cc2ccccc2)C(=O)[C@@]2(C)CO2)NC1=O	392 nM	> 100 nM	65 nM	36 nM	–
COC[C@@H]1NC(=O)c2cnn(C)c2OCCCCCCOC[C@@H](C(=O)N[C@@H](Cc2ccccc2)C(=O)[C@@]2(C)CO2)NC1=O	32 nM	20 nM	6 nM	4 nM	remaining at 0.5 h, 100 µM [5]: 63%
COC[C@@H]1NC(=O)c2ccc(OC)cc2OCCCCCCOC[C@@H](C(=O)N[C@@H](Cc2ccccc2)C(=O)[C@@]2(C)CO2)NC1=O	253 nM	> 100 nM	43 nM	–	–
COC[C@@H]1NC(=O)c2cccnc2OCCCCCCOC[C@@H](C(=O)N[C@@H](Cc2ccccc2)C(=O)[C@@]2(C)CO2)NC1=O	232 nM	–	–	–	–
COC[C@@H]1NC(=O)c2nccn2CCCCCCCOC[C@@H](C(=O)N[C@@H](Cc2ccccc2)C(=O)[C@@]2(C)CO2)NC1=O	37 nM	5 nM	2 nM	5 nM	–
COC[C@@H]1NC(=O)c2cccn2CCCCCCOC[C@@H](C(=O)N[C@@H](Cc2ccccc2)C(=O)[C@@]2(C)CO2)NC1=O	14 nM	13 nM	4 nM	11 nM	remaining at 5 min, 100 µM [15]: < 5%
COC[C@@H]1NC(=O)c2cccc(OC)c2OCCCCCCOC[C@@H](C(=O)N[C@@H](Cc2ccccc2)C(=O)[C@@]2(C)CO2)NC1=O	4 nM	5 nM	3 nM	6 nM	remaining at 5 min, 100 µM [15]: < 5%
COC[C@@H]1NC(=O)c2cnn(C)c2CCCCCCOC[C@@H](C(=O)N[C@@H](Cc2ccccc2)C(=O)[C@@]2(C)CO2)NC1=O	20 nM	3 nM	2 nM	3 nM	remaining at 0.5 h, 100 µM [5]: 48%
CC[C@H]1OC(=O)[C@H](C)[C@@H](O[C@H]2C[C@@](C)(OC)[C@@H](O)[C@H](C)O2)[C@H](C)[C@@H](O[C@@H]2O[C@H](C)C[C@H](N(C)C)[C@H]2O)[C@](C)(O)C[C@@H](C)C(=O)[C@H](C)[C@@H](O)[C@]1(C)O [ERYTHROMYCIN]	–	–	–	–	Papp A→B at 1.5 h [17]: < 0.19 ×10⁻⁶ cm/s; Papp B→A at 1.5 h [18]: 15.1 ×10⁻⁶ cm/s; efflux ratio at 1.5 h [19]: > 79.5
COC[C@@H]1NC(=O)c2ccnn2CCCCCCOC[C@@H](C(=O)N[C@@H](Cc2ccccc2)C(=O)[C@@]2(C)CO2)NC1=O	16 nM	2 nM	3 nM	2 nM	remaining at 0.5 h, 100 µM [5]: 75%; inhibition [6]: Active; clearance [7]: 107 mL/min/kg; Vd [8]: 0.48 L/kg; half-life [9]: 6 min; AUC(0-t) at 1 h [10]: 784 ng·h/mL; Cmax [11]: 325 ng/mL; Tmax [12]: 4.8 min; AUC(0-t) at 1 h [13]: 141 ng·h/mL; bioavailability [14]: 3.72%
COCCc1ccc(OCC(O)CNC(C)C)cc1 (centres undefined) [METOPROLOL]	–	–	–	–	Papp A→B at 1.5 h [17]: 35.2 ×10⁻⁶ cm/s; Papp B→A at 1.5 h [18]: 25.9 ×10⁻⁶ cm/s; efflux ratio at 1.5 h [19]: 0.74
COC[C@@H]1NC(=O)[C@@H]2CCCN2C(=O)CCCCCOC[C@@H](C(=O)N[C@@H](Cc2ccccc2)C(=O)[C@@]2(C)CO2)NC1=O	352 nM	350 nM	172 nM	421 nM	–
COC[C@@H]1NC(=O)c2ncccc2OCCCCCCOC[C@@H](C(=O)N[C@@H](Cc2ccccc2)C(=O)[C@@]2(C)CO2)NC1=O	248 nM	> 100 nM	37 nM	–	–
COC[C@@H]1NC(=O)c2ccccc2OCCOCCOC[C@@H](C(=O)N[C@@H](Cc2ccccc2)C(=O)[C@@]2(C)CO2)NC1=O	116 nM	55 nM	12 nM	33 nM	–
COC[C@@H]1NC(=O)c2ccccc2OCCOCCOCCOC[C@@H](C(=O)N[C@@H](Cc2ccccc2)C(=O)[C@@]2(C)CO2)NC1=O	370 nM	82 nM	43 nM	130 nM	–
COC[C@@H]1NC(=O)c2ccnn2CCCCCCCOC[C@@H](C(=O)N[C@@H](Cc2ccccc2)C(=O)[C@@]2(C)CO2)NC1=O	25 nM	5 nM	2 nM	5 nM	–

Now from value to compound, other results behind:

IC50 [1]	IC50 [2]	IC50 [3]	IC50 [4]	Compound	other results
25 nM	10 nM	3 nM	9 nM	COC[C@@H]1NC(=O)c2cccc(F)c2OCCCCCCOC[C@@H](C(=O)N[C@@H](Cc2ccccc2)C(=O)[C@@]2(C)CO2)NC1=O	–
162 nM	> 100 nM	53 nM	–	COC[C@@H]1NC(=O)c2ccc(C)cc2OCCCCCCOC[C@@H](C(=O)N[C@@H](Cc2ccccc2)C(=O)[C@@]2(C)CO2)NC1=O	–
54 nM	> 100 nM	58 nM	36 nM	COC[C@@H]1NC(=O)c2ccccc2OCCCCCCOC[C@@H](C(=O)N[C@@H](Cc2ccccc2)C(=O)[C@@]2(C)CO2)NC1=O	remaining at 5 min, 100 µM [15]: < 5%; inhibition [16]: Active; inhibition [6]: inactive; clearance [7]: 67.2 mL/min/kg; Vd [8]: 0.62 L/kg; half-life [9]: 9.6 min; AUC(0-t) at 1 h [10]: 1240 ng·h/mL; Cmax [11]: 519 ng/mL; Tmax [12]: 4.8 min; AUC(0-t) at 1 h [13]: 133 ng·h/mL; bioavailability [14]: 2.15%
346 nM	–	–	–	COC[C@@H]1NC(=O)c2ccccc2OCCCCCCCCOC[C@@H](C(=O)N[C@@H](Cc2ccccc2)C(=O)[C@@]2(C)CO2)NC1=O	–
36 nM	> 100 nM	65 nM	49 nM	COC[C@@H]1NC(=O)c2ccccc2OCCCCOC[C@@H](C(=O)N[C@@H](Cc2ccccc2)C(=O)[C@@]2(C)CO2)NC1=O	–
100 nM	> 100 nM	43 nM	26 nM	COC[C@@H]1NC(=O)c2ccc(Cl)cc2OCCCCCCOC[C@@H](C(=O)N[C@@H](Cc2ccccc2)C(=O)[C@@]2(C)CO2)NC1=O	–
51 nM	32 nM	11 nM	–	COC[C@@H]1NC(=O)c2cccc(c2)OCCCCCCCCOC[C@@H](C(=O)N[C@@H](Cc2ccccc2)C(=O)[C@@]2(C)CO2)NC1=O	–
205 nM	> 100 nM	69 nM	–	COC[C@@H]1NC(=O)c2ccc(F)cc2OCCCCCCOC[C@@H](C(=O)N[C@@H](Cc2ccccc2)C(=O)[C@@]2(C)CO2)NC1=O	–
14 nM	73 nM	32 nM	66 nM	COC[C@@H]1NC(=O)c2ccccc2OCCCCCCC[C@@H](C(=O)N[C@@H](Cc2ccccc2)C(=O)[C@@]2(C)CO2)NC1=O	–
436 nM	–	–	–	COC[C@@H]1NC(=O)c2cc(Cl)ccc2OCCCCCCOC[C@@H](C(=O)N[C@@H](Cc2ccccc2)C(=O)[C@@]2(C)CO2)NC1=O	remaining at 5 min, 100 µM [15]: < 5%
63 nM	> 100 nM	78 nM	39 nM	COC[C@@H]1NC(=O)c2ccccc2OCCCCCCCOC[C@@H](C(=O)N[C@@H](Cc2ccccc2)C(=O)[C@@]2(C)CO2)NC1=O	–
35 nM	120 nM	137 nM	72 nM	COC[C@@H]1NC(=O)c2ccccc2OCCCCCCCC[C@@H](C(=O)N[C@@H](Cc2ccccc2)C(=O)[C@@]2(C)CO2)NC1=O	–
21 nM	74 nM	29 nM	13 nM	COC[C@@H]1NC(=O)c2ccccc2OCCCCCOC[C@@H](C(=O)N[C@@H](Cc2ccccc2)C(=O)[C@@]2(C)CO2)NC1=O	–
460 nM	–	–	–	COC[C@@H]1NC(=O)c2ccccc2OCCCCCCCCCOC[C@@H](C(=O)N[C@@H](Cc2ccccc2)C(=O)[C@@]2(C)CO2)NC1=O	–
